# Data taken from ChEMBL document CHEMBL2086314, “Synthesis and anticonvulsant activity of new N-Mannich bases derived from 3-(2-fluorophenyl)- and 3-(2-bromophenyl)-pyrrolidine-2,5-diones. Part II” (Bioorg Med Chem, 2012).
# Active and inactive are the calls of the source. The rule behind the calls is not given here.
# Legend:
# Mus musculus [1] = assay: Anticonvulsant activity in ip dosed 6 Hz psychomotor-induced seizure in CF-1 albino mouse assessed as time of peak effect; format: functional
# [2] = Neurotoxicity in ip dosed CF-1 albino mouse assessed as motor impairment by rotarod test; format: toxicity, organism-based; conditions: in vivo
# Rattus norvegicus [3] = assay: Anticonvulsant activity in Sprague-Dawley rat assessed as protection from maximum electric shock-induced seizures at 30 mg/kg, po measured after 2 hrs; format: functional
# Summary of the method: (§1)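 Male Sprague–Dawley rats, four per group, given 30 mg/kg orally as a suspension in 0.5% methylcellulose/water. MES stimulus 150 mA, 60 Hz, 0.2 s via corneal electrodes. Tested at 0.25, 0.5, 1, 2 and 4 h; value is rats protected out of four.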
# Rattus norvegicus [4] = assay: Anticonvulsant activity in Sprague-Dawley rat assessed as protection from maximum electric shock-induced seizures at 30 mg/kg, po measured after 0.5 hrs; format: functional; summary of the method: as §1
# Mus musculus [5] = assay: Anticonvulsant activity in ip dosed maximal electric shock-induced CF-1 albino mouse assessed as time of peak effect; format: functional
# Summary of the method: (§2)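 ED50 and TD50 determined in male CF-1 mice after ip dosing (0.5% methylcellulose suspension) at the previously estimated time of peak effect. MES 50 mA, 60 Hz, 0.2 s. Groups of eight, with doses varied until at least three points fell between 10–90% protection or motor impairment. Regression gives ED50/TD50 with 95% confidence intervals; PI = TD50/ED50.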
# [6] = Neurotoxicity in po dosed Sprague-Dawley rat assessed as motor impairment measured at time of peak effect by rotarod test; format: toxicity, organism-based; conditions: in vivo
# Summary of the method: (§3)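 Male Sprague–Dawley rats dosed orally (0.5% methylcellulose suspension). MES 150 mA, 60 Hz, 0.2 s; rotarod impairment is failure to keep balance for 1 min. Groups of eight, at the previously estimated time of peak effect, with doses varied until at least three points fell in the 10–90% range. ED50/TD50 with 95% confidence intervals from regression; PI = TD50/ED50.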
# Rattus norvegicus [7] = species: Rattus norvegicus; assay: Protective index, ratio of TD50 for Sprague-Dawley rat to ED50 for Sprague-Dawley rat assessed as protection from maximum electric shock-induced seizures; format: functional; summary of the method: as §3
# Rattus norvegicus [8] = assay: Anticonvulsant activity in Sprague-Dawley rat assessed as protection from maximum electric shock-induced seizures at 30 mg/kg, po measured after 1 hr; format: functional; summary of the method: as §1
# Mus musculus [9] = species: Mus musculus; assay: Protective index, ratio of TD50 for CF-1 albino mouse to ED50 for CF-1 albino mouse assessed as protection from maximum electric shock-induced seizures; format: functional; summary of the method: as §2
# Rattus norvegicus [10] = assay: Anticonvulsant activity in Sprague-Dawley rat assessed as protection from maximum electric shock-induced seizures at 30 mg/kg, po measured after 4 hrs; format: functional; summary of the method: as §1
# Mus musculus [11] = assay: Anticonvulsant activity in ip dosed CF-1 albino mouse assessed as protection from maximal electric shock-induced seizures; format: functional; summary of the method: as §2
# Mus musculus [12] = assay: Neurotoxicity in CF-1 albino mouse assessed as motor impairment at 300 mg/kg, ip measured after 4 hrs by rotarod test; format: toxicity, organism-based; parameters: dose 300 mg/kg, route intraperitoneal; conditions: in vivo
# Summary of the method: (§4)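 Rotarod neurotoxicity in male CF-1 mice given ip doses of 30, 100 or 300 mg/kg (0.5% methylcellulose suspension), examined 0.5 and 4 h after dosing. Impairment means failing to hold balance on the rod for 1 min. Value is the minimum dose causing toxicity in half or more of the animals; response comments are recorded.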
# Mus musculus [13] = assay: Anticonvulsant activity in CF-1 albino mouse assessed as protection from maximal electric shock-induced seizures at 300 mg/kg, ip measured after 0.5 hrs; format: functional, organism-based; parameters: dose 300 mg/kg
# Summary of the method: (§5)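 Male CF-1 mice dosed ip at 30, 100 or 300 mg/kg, suspension in 0.5% methylcellulose/water. MES: corneal electrodes primed with electrolyte containing anaesthetic, 50 mA, 60 Hz, 0.2 s. Examined 0.5 and 4 h after dosing. Value is the minimum dose protecting half or more of the animals.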
# Mus musculus [14] = assay: Neurotoxicity in CF-1 albino mouse assessed as motor impairment at 300 mg/kg, ip measured after 0.5 hrs by rotarod test; format: toxicity, organism-based; parameters: dose 300 mg/kg, route intraperitoneal; conditions: in vivo; summary of the method: as §4
# Rattus norvegicus [15] = assay: Neurotoxicity in Sprague-Dawley rat assessed as motor impairment at 30 mg/kg, po by rotarod test; format: toxicity, organism-based; parameters: dose 30 mg/kg, route oral; conditions: in vivo
# Summary of the method: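 Male Sprague–Dawley rats, four animals, oral 30 mg/kg in 0.5% methylcellulose/water. Motor impairment on the rotarod (failure to keep balance for 1 min) assessed alongside MES at five times from 0.25 to 4 h.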
# Rattus norvegicus [16] = assay: Anticonvulsant activity in Sprague-Dawley rat assessed as protection from maximum electric shock-induced seizures at 30 mg/kg, po measured after 0.25 hrs; format: functional; summary of the method: as §1
# Rattus norvegicus [17] = assay: Anticonvulsant activity in po dosed Sprague-Dawley rat assessed as protection from maximum electric shock-induced seizures; format: functional; summary of the method: as §3
# Mus musculus [18] = assay: Anticonvulsant activity in ip dosed CF-1 albino mouse assessed as protection from maximal electric shock-induced seizures measured after 4 hrs; format: functional; conditions: read-out: MED; summary of the method: as §5
# Rattus norvegicus [19] = assay: Anticonvulsant activity in po dosed maximum electric shock-induced Sprague-Dawley rat assessed as time of peak effect; format: functional; summary of the method: as §3
# Mus musculus [20] = assay: Anticonvulsant activity in CF-1 albino mouse assessed as protection against 6 Hz psychomotor seizure at 100 mg/kg, ip measured after 0.25 hrs; format: functional; conditions: route intraperitoneal
# Summary of the method: (§6)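 6-Hz psychomotor seizure in male CF-1 mice, compound suspended in 0.5% methylcellulose/water, given ip (100 or 75 mg/kg). Corneal stimulation with 0.2 ms monopolar rectangular pulses at 6 Hz for 3 s, 32 mA, constant-current device. Protected if normal exploratory behaviour resumes within 10 s. Tested 0.25–4 h after dosing; value is mice protected out of four.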
# Mus musculus [21] = assay: Neurotoxicity in ip dosed CF-1 albino mouse assessed as motor impairment measured after 0.5 hrs by rotarod test; format: toxicity, organism-based; conditions: in vivo; summary of the method: as §4
# Mus musculus [22] = assay: Neurotoxicity in CF-1 albino mouse assessed as myoclonic jerks at 300 mg/kg, ip measured after 0.5 hrs by rotarod test; format: toxicity, organism-based; parameters: dose 300 mg/kg, route intraperitoneal; conditions: in vivo
# Mus musculus [23] = assay: Anticonvulsant activity in ip dosed CF-1 albino mouse assessed as protection from maximal electric shock-induced seizures measured after 0.5 hrs; format: functional; conditions: read-out: MED; summary of the method: as §5
# Mus musculus [24] = assay: Anticonvulsant activity in CF-1 albino mouse assessed as protection against 6 Hz psychomotor seizure at 100 mg/kg, ip measured after 1 hr; format: functional; conditions: route intraperitoneal; summary of the method: as §6
# Mus musculus [25] = assay: Neurotoxicity in CF-1 albino mouse assessed as inability to grasp rotarod at 300 mg/kg, ip measured after 0.5 hrs by rotarod test; format: toxicity, organism-based; parameters: dose 300 mg/kg, route intraperitoneal; conditions: in vivo; summary of the method: as §4
# Mus musculus [26] = assay: Anticonvulsant activity in CF-1 albino mouse assessed as protection against 6 Hz psychomotor seizure at 100 mg/kg, ip measured after 0.5 hrs; format: functional; conditions: route intraperitoneal; summary of the method: as §6
# Mus musculus [27] = assay: Anticonvulsant activity in CF-1 albino mouse assessed as protection against subcutaneous pentylenetetrazol-induced seizures at 300 mg/kg, ip measured after 4 hrs; format: functional, organism-based; parameters: dose 300 mg/kg
# Summary of the method: (§7)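 scPTZ test in male CF-1 mice. Compound suspended in 0.5% methylcellulose/water, ip at 30, 100 or 300 mg/kg. Pentylenetetrazole 85 mg/kg (CD97, clonic seizures lasting at least 5 s) given subcutaneously at the test time, read at 0.5 and 4 h. Value is the minimum dose protecting half or more of the animals.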
# Mus musculus [28] = assay: Anticonvulsant activity in ip dosed CF-1 albino mouse assessed as protection against subcutaneous pentylenetetrazol-induced seizures measured after 0.5 hrs; format: functional; conditions: read-out: MED; summary of the method: as §7
# Mus musculus [29] = assay: Anticonvulsant activity in CF-1 albino mouse assessed as protection against 6 Hz psychomotor seizure at 100 mg/kg, ip measured after 2 hrs; format: functional; conditions: route intraperitoneal; summary of the method: as §6
# Mus musculus [30] = assay: Anticonvulsant activity in CF-1 albino mouse assessed as protection against 6 Hz psychomotor seizure at 100 mg/kg, ip measured after 4 hrs; format: functional; conditions: route intraperitoneal; summary of the method: as §6
# Mus musculus [31] = assay: Neurotoxicity in CF-1 albino mouse assessed as motor impairment, ip measured after 4 hrs by rotarod test; format: toxicity, organism-based; conditions: in vivo
# Mus musculus [32] = assay: Anticonvulsant activity in CF-1 albino mouse assessed as protection from maximal electric shock-induced seizures at 100 mg/kg, ip measured after 6 hrs; format: functional, organism-based; parameters: dose 100 mg/kg
# Mus musculus [33] = assay: Neurotoxicity in CF-1 albino mouse assessed as myoclonic jerks at 100 mg/kg, ip measured after 0.5 hrs by rotarod test; format: toxicity, organism-based; parameters: dose 100 mg/kg, route intraperitoneal; conditions: in vivo
# Mus musculus [34] = assay: Anticonvulsant activity in ip dosed CF-1 albino mouse assessed as protection against subcutaneous pentylenetetrazol-induced seizures measured after 4 hrs; format: functional; conditions: read-out: MED; summary of the method: as §7
# Mus musculus [35] = assay: Neurotoxicity in CF-1 albino mouse assessed as myoclonic jerks at 300 mg/kg, ip measured after 4 hrs by rotarod test; format: toxicity, organism-based; parameters: dose 300 mg/kg, route intraperitoneal; conditions: in vivo
smiles,measurement,setting,value
CC[C@@H](C(N)=O)N1CCCC1=O,Time,Mus musculus [1],1 h
same,TD50,[2],> 500 mg/kg
O=C1CC(c2ccccc2Br)C(=O)N1CN1CCN(c2ccc(F)cc2)CC1 (racemic),Activity,Rattus norvegicus [3],50%
same,Activity,Rattus norvegicus [4],25%
same,Time,Mus musculus [5],4 h
same,TD50,[6],62.4 mg/kg
same,Ratio TD50/ED50,Rattus norvegicus [7],8.43
same,Activity,Rattus norvegicus [8],25%
same,Ratio TD50/ED50,Mus musculus [9],5.83
same,Activity,Rattus norvegicus [10],75%
same,ED50,Mus musculus [11],79.9 mg/kg
same,Activity,Mus musculus [12],Non-toxic
same,Activity,Mus musculus [13],inactive
same,Activity,Mus musculus [14],Non-toxic
same,Activity,Rattus norvegicus [15],Non-toxic
same,Activity,Rattus norvegicus [16],25%
same,ED50,Rattus norvegicus [17],7.4 mg/kg
same,TD50,[2],466 mg/kg
same,minimal effective dose,Mus musculus [18],100 mg/kg
same,Time,Rattus norvegicus [19],4 h
O=C1CC(c2ccccc2F)C(=O)N1CN1CCN(Cc2ccccc2)CC1 (racemic),Activity,Mus musculus [20],0%
same,Activity,Mus musculus [12],Non-toxic
same,MTC,Mus musculus [21],300 mg/kg
same,Activity,Mus musculus [22],Toxic
same,minimal effective dose,Mus musculus [23],300 mg/kg
same,Activity,Mus musculus [24],0%
same,Activity,Mus musculus [25],Toxic
same,Activity,Mus musculus [26],25%
same,Activity,Mus musculus [27],inactive
same,minimal effective dose,Mus musculus [28],300 mg/kg
same,Activity,Mus musculus [29],0%
same,Activity,Mus musculus [30],0%
same,minimal effective dose,Mus musculus [18],300 mg/kg
O=C1CC(c2ccccc2Br)C(=O)N1CN1CCN(c2ncccn2)CC1 (racemic),MTC,Mus musculus [31],300 mg/kg
same,Activity,Mus musculus [32],Active
same,Activity,Mus musculus [33],Toxic
same,MTC,Mus musculus [21],300 mg/kg
same,Activity,Mus musculus [13],inactive
same,minimal effective dose,Mus musculus [34],300 mg/kg
same,Activity,Mus musculus [35],Toxic
same,minimal effective dose,Mus musculus [28],100 mg/kg
same,minimal effective dose,Mus musculus [18],100 mg/kg
